Laboratory results as given in ChEMBL document CHEMBL1926506, “Benzenediol-berberine hybrids: multifunctional agents for Alzheimer's disease” (Bioorg Med Chem, 2011).
Active and inactive are the calls of the source. The rule behind the calls is not given here.

Experiments:
Butyrylcholinesterase [1] = molecular target: T1, Butyrylcholinesterase (Equus caballus, UniProt Q9N1N9); assay: Inhibition of equine serum BuChE using […] as substrate preincubated for 15 mins by Ellman's method
[2] = Selectivity ratio of IC50 for equine serum BuChE to IC50 for electric eel AChE
Method in brief: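 Ellman assay in 0.1 M KH₂PO₄/K₂HPO₄ buffer, pH 8.0, with electric eel AChE or equine serum BuChE (2.0 units/ml solutions) and DTNB. Compounds dissolved in DMSO, diluted in buffer, and preincubated with enzyme for 15 min at 37 °C before substrate was added. A412 was read at 1 min intervals at 37 °C. Ratio calculated as IC50(BuChE)/IC50(AChE).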

Acetylcholinesterase = Acetylcholinesterase (Electrophorus electricus, UniProt O42275); assay: Inhibition of electric eel AChE using […] as substrate preincubated for 15 mins by Ellman's method
Sequence of Acetylcholinesterase (O42275 whole entry): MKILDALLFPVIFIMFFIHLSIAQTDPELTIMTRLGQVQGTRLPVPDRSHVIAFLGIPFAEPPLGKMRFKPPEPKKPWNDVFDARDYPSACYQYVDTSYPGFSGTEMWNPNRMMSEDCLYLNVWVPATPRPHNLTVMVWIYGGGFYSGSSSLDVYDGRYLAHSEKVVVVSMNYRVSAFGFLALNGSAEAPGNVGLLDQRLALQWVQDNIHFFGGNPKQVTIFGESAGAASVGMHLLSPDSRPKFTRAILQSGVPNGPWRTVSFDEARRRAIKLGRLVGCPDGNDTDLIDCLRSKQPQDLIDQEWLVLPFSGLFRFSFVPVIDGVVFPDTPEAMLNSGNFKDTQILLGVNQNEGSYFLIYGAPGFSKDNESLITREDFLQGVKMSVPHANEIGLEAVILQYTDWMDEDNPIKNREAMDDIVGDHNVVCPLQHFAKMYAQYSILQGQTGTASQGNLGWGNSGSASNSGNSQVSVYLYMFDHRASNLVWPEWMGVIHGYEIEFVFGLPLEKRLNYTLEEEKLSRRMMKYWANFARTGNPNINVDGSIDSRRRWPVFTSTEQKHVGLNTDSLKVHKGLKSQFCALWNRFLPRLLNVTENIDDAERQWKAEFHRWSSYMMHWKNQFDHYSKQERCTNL

Butyrylcholinesterase [3] = molecular target: T1, Butyrylcholinesterase; assay: Inhibition of equine serum BuChE using butyrylthiocholine chloride as substrate preincubated for 15 mins by Ellman's method
[4] = Inhibition of self-mediated amyloid beta (1 to 42) aggregation at 20 uM after 48 hrs by thioflavin T fluorescence assay
Method in brief: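 HFIP-pretreated Abeta1-42 resolubilized in 50 mM phosphate buffer pH 7.4, then incubated at 37 °C for 48 h (final peptide 50 µM) with or without compound at 20 µM. Samples diluted into 50 mM glycine-NaOH pH 8.0 containing thioflavin T. Fluorescence scanned 300 s (ex 450, em 485 nm). Plateau values averaged after subtracting thioflavin T background.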

[5] = Antioxidant activity assessed as trolox equivalent of […]-induced radical scavenging activity at 0.5 to 10 uM measured every 60 sec for 4 hrs by ORAC fluorescence assay relative to trolox; type: functional
Method in brief: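 ORAC-FL in 75 mM phosphate buffer pH 7.4. Sample and fluorescein (300 nM final) preincubated 10 min at 37 °C, then AAPH added (12 mM final). Fluorescence read every 60 s for 4 h (ex 485, em 535 nm). Trolox standard 1–10 µM final; samples 0.5–10 µM. Blank without antioxidant run each assay, curves normalized to it. Fourfold mixtures, at least four independent runs. Expressed as µM Trolox equivalent per µM compound.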

[6] = molecular target: Acetylcholinesterase (Electrophorus electricus) (UniProt O42275); assay: Mixed type inhibition of electric eel AChE using acetylcholine chloride as substrate by Lineweaver-Burk reciprocal plot analysis
Sequence of Acetylcholinesterase (Electrophorus electricus) (O42275 24-633 limits assumed): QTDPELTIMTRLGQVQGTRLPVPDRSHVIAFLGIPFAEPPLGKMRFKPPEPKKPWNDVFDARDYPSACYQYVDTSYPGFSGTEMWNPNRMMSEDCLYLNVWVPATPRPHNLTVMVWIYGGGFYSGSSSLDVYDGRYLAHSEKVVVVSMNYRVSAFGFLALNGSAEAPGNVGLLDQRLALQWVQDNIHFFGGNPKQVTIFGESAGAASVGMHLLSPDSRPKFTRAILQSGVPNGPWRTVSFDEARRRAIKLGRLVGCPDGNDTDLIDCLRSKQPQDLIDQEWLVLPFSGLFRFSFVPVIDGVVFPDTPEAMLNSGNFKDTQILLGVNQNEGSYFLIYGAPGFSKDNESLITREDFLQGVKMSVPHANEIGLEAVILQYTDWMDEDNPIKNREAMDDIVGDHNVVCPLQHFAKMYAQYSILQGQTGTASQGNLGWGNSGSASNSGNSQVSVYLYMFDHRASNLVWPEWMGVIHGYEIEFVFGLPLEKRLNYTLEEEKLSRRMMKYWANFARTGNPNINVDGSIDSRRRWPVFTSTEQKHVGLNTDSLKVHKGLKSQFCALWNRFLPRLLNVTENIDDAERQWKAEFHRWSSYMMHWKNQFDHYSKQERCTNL
Method in brief: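 Enzyme in 0.1 M potassium phosphate pH 8.0 with DTNB. Compound preincubated with enzyme at 37 °C for 15 min, then acetylcholine substrate added. Absorbance read at 412 nm. Reciprocal plots of 1/V versus 1/[S]. Slopes replotted against inhibitor concentration by weighted analysis. Ki taken as the replot intercept divided by the replot slope.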

T1 sequence (Q9N1N9 whole entry): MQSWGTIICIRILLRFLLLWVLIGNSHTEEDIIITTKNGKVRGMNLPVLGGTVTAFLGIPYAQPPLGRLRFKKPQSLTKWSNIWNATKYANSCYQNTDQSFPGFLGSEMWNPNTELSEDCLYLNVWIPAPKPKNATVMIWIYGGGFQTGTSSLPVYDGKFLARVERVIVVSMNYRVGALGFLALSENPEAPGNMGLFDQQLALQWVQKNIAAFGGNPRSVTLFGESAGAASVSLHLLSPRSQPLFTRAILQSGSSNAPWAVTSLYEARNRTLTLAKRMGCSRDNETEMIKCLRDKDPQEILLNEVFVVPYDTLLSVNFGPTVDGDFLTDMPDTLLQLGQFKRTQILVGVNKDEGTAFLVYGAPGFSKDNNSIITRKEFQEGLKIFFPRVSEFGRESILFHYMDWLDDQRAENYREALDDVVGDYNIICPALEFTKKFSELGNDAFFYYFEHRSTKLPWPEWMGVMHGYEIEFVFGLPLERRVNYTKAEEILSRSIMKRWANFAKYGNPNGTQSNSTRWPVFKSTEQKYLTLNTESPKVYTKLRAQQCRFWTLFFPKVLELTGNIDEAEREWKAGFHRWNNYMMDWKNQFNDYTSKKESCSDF

SMILES | IC50 (Butyrylcholinesterase [1]) [nM] | Ratio IC50 [2] | IC50 (Acetylcholinesterase) [nM] | IC50 (Butyrylcholinesterase [3]) [nM] | inhibition [4] [%] | Ratio [5] | inhibition [6]
COc1ccc2cc3[n+](cc2c1OCCCCOc1cccc(O)c1)CCc1cc2c(cc1-3)OCO2 | 1920 | 4.39 | 547 | 2400 | 72.8 | 5.3 | –
COc1cc(/C=C/C(=O)OCCCOc2c(OC)ccc3cc4[n+](cc23)CCc2cc3c(cc2-4)OCO3)ccc1O | 2250 | 0.75 | 3210 | 2400 | 75.8 | 3.43 | –
COc1ccc2cc3[n+](cc2c1OCCCCOc1ccc(O)cc1)CCc1cc2c(cc1-3)OCO2 | 950 | 3.42 | 304 | 1040 | 86.6 | 6.45 | –
COc1ccc2cc3[n+](cc2c1OCCCCOc1ccccc1O)CCc1cc2c(cc1-3)OCO2 | 1740 | 17 | 123 | 2090 | 84.5 | 3.54 | Active
COc1ccc2[nH]cc(CCNC(=O)CCOc3c(OC)ccc4cc5[n+](cc34)CCc3cc4c(cc3-5)OCO4)c2c1 | 2490 | 1.88 | 1440 | 2720 | 79.5 | 3.61 | –
COc1ccc2cc3[n+](cc2c1OC)CCc1cc2c(cc1-3)OCO2 | – | – | – | – | 36.3 | – | –
COc1cc(/C=C/C(=O)O)ccc1O [FERULATE] | – | – | > 100000 | – | 6.1 | 3.13 | –
COc1ccc2[nH]cc(CCNC(C)=O)c2c1 | – | – | – | – | – | 2.3 | –
COc1ccc2cc3[n+](cc2c1OCCCOc1cccc(O)c1)CCc1cc2c(cc1-3)OCO2 | 898 | 1.8 | 628 | 1130 | 85.9 | 5.31 | –
COc1ccc2cc3[n+](cc2c1OCCC(=O)NCCc1c[nH]c2ccc(C)cc12)CCc1cc2c(cc1-3)OCO2 | 1790 | 1.39 | 1420 | 1960 | 75.8 | 3.11 | –
COc1ccc2cc3[n+](cc2c1OCCCOc1ccccc1O)CCc1cc2c(cc1-3)OCO2 | 1300 | 3.55 | 490 | 1740 | 83.5 | 3.41 | –
COc1ccc2cc3[n+](cc2c1OCCCCOc1ccccc1)CCc1cc2c(cc1-3)OCO2 | – | – | – | – | 57.4 | – | –
COc1ccc2cc3[n+](cc2c1OCCC(=O)NCCc1c[nH]c2ccccc12)CCc1cc2c(cc1-3)OCO2 | 1460 | – | 1110 | 1640 | 82.8 | 3.78 | –
COc1ccc2cc3[n+](cc2c1OCCCOc1ccc(O)cc1)CCc1cc2c(cc1-3)OCO2 | 1660 | 4.48 | 460 | 2060 | 92 | 9.54 | –
